ChEMBL document CHEMBL4480414, “Design and total synthesis of (-)-codonopsinine, (-)-codonopsine and codonopsinine analogues by O-(2-oxopyrrolidin-5-yl)trichloroacetimidate as amidoalkylating agent with improved antimicrobial activity via solid lipid nanoparticle formulations” (Bioorg Med Chem, 2019)
In brackets after ≈: the same amount, converted by molar mass. Activity calls are given as the source filed them. No cut-off for these calls is given here.

How the values were obtained:
[1] = Permeability of the compound in simulated dialysis membrane at pH 6.8 measured within 6 hrs by Franz diffusion cell-based spectrophotometric method; format: ADME, cell membranes; details: artificial membrane, pH 6.8, 6 h
Outline: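 Franz cell with dialysis membrane. 1 ml of SLN formula or compound suspension in the donor chamber; receptor holds phosphate buffer pH 6.8 at 37 °C, magnetically stirred. Receptor sampled with replacement over 6 h; concentration by UV absorbance against a calibration curve.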

Klebsiella pneumoniae [2] = experiment: Antimicrobial activity against Klebsiella pneumoniae ATCC 700603 measured after 18 hrs using solid lipid nanoparticle formulation by broth microdilution method; format: functional; details: Klebsiella pneumoniae, 700603, 18 h
Outline: (§1)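 Broth microdilution in 96-well plates. Compound stock 10 mg/ml in DMSO, two-fold serial dilutions from final 1024 to 0.5 µg/ml in water plus double-strength nutrient broth. Inoculum from direct colony suspension in saline adjusted to 0.5 McFarland, final 5 × 10⁵ CFU per well, used within 15 min. Positive and negative control rows.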

Escherichia coli [3] = experiment: Antimicrobial activity against Escherichia coli ATCC 25922 measured after 18 hrs using solid lipid nanoparticle formulation by broth microdilution method; format: functional; details: ATCC 25922, 18 h; outline: as §1
Klebsiella pneumoniae [4] = experiment: Antimicrobial activity against Klebsiella pneumoniae ATCC 700603 measured after 18 hrs by broth microdilution method; format: functional; details: Klebsiella pneumoniae, 700603, 18 h; outline: as §1
[5] = Permeability of the compound in simulated dialysis membrane at pH 6.8 measured within 6 hrs using solid lipid nanoparticle formulation by Franz diffusion cell-based spectrophotometric method; format: ADME, cell membranes; details: artificial membrane, pH 6.8, 6 h
Outline: (§2)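 SLNs made by hot emulsification-ultrasonication with Compritol as lipid and 3% Pluronic F68 aqueous phase. Homogenized at 10,000 rpm and 75 °C for 15 min, then probe-sonicated 10 min.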

Proteus mirabilis [6] = experiment: Antimicrobial activity against Proteus mirabilis ATCC 14153 measured after 18 hrs using solid lipid nanoparticle formulation by broth microdilution method; format: functional; details: ATCC 14153, 18 h; outline: as §1
Staphylococcus aureus [7] = experiment: Antimicrobial activity against Staphylococcus aureus ATCC 29213 measured after 18 hrs by broth microdilution method; format: functional; details: ATCC 29213, 18 h; outline: as §1
Pseudomonas aeruginosa [8] = experiment: Antimicrobial activity against Pseudomonas aeruginosa ATCC 27853 measured after 18 hrs by broth microdilution method; format: functional; details: ATCC 27853, 18 h; outline: as §1
[9] = Dissolution of the compound in phosphate buffer at pH 6.8 measured over 12 hrs using solid lipid nanoparticle formulation by dialysis bag diffusion method; format: physicochemical; details: artificial membrane, pH 6.8, 12 h; outline: as §2
Candida albicans [10] = experiment: Antimicrobial activity against Candida albicans ATCC 10231 at 380 ug by Kirby-Bauer disk diffusion test; format: functional, organism-based
Outline: (§3)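 Modified Kirby-Bauer disc diffusion on Muller-Hinton agar. Inhibition-zone diameter, disc diameter included, measured with a ruler from under the plate and recorded in mm.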

Candida albicans [11] = experiment: Antimicrobial activity against Candida albicans ATCC 10231 measured after 18 hrs using solid lipid nanoparticle formulation by broth microdilution method; format: functional; details: ATCC 10231, 18 h; outline: as §1
Candida albicans [12] = experiment: Antimicrobial activity against Candida albicans ATCC 10231 measured after 18 hrs by broth microdilution method; format: functional; details: ATCC 10231, 18 h; outline: as §1
Acinetobacter baumannii [13] = experiment: Antimicrobial activity against clinical isolate of Acinetobacter baumannii measured after 18 hrs using solid lipid nanoparticle formulation by broth microdilution method; format: functional; outline: as §1
Pseudomonas aeruginosa [14] = experiment: Antimicrobial activity against Pseudomonas aeruginosa ATCC 27853 measured after 18 hrs using solid lipid nanoparticle formulation by broth microdilution method; format: functional; details: ATCC 27853, 18 h; outline: as §1
Acinetobacter baumannii [15] = experiment: Antimicrobial activity against clinical isolate of Acinetobacter baumannii measured after 18 hrs by broth microdilution method; format: functional; outline: as §1
[16] = Dissolution of the compound in phosphate buffer at pH 6.8 measured within 2 hrs by dialysis bag diffusion method; format: physicochemical; details: artificial membrane, pH 6.8, 2 h
Outline: (§4)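 Formula or compound suspension (3 ml) in 12 kDa MWCO dialysis bags, in 500 ml enzyme-free phosphate buffer pH 6.8, 37 °C, 50 rpm. 5 ml samples taken with replacement over 12 h. Cumulative % release determined by UV absorbance against a calibration curve.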

Proteus mirabilis [17] = experiment: Antimicrobial activity against Proteus mirabilis ATCC 14153 measured after 18 hrs by broth microdilution method; format: functional; details: ATCC 14153, 18 h; outline: as §1
Staphylococcus aureus [18] = experiment: Antimicrobial activity against Staphylococcus aureus ATCC 29213 measured after 18 hrs using solid lipid nanoparticle formulation by broth microdilution method; format: functional; details: ATCC 29213, 18 h; outline: as §1
Escherichia coli [19] = experiment: Antimicrobial activity against Escherichia coli ATCC 25922 measured after 18 hrs by broth microdilution method; format: functional; details: ATCC 25922, 18 h; outline: as §1
Staphylococcus aureus [20] = experiment: Antimicrobial activity against Staphylococcus aureus ATCC 29213 assessed as diameter of inhibition zone at 380 ug by Kirby-Bauer disk diffusion test; format: functional; details: for zone of inhibition at 380 µg/disc: read-out: DIZ; outline: as §3
[21] = Dissolution of the compound in phosphate buffer at pH 6.8 measured after 2 hrs by dialysis bag diffusion method; format: physicochemical; details: artificial membrane, pH 6.8, 2 h; outline: as §4
Pseudomonas aeruginosa [22] = experiment: Antimicrobial activity against Pseudomonas aeruginosa ATCC 27853 assessed as diameter of inhibition zone at 380 ug by Kirby-Bauer disk diffusion test; format: functional; details: read-out: DIZ; outline: as §3
Klebsiella pneumoniae [23] = experiment: Antimicrobial activity against Klebsiella pneumoniae ATCC 700603 assessed as diameter of inhibition zone at 380 ug by Kirby-Bauer disk diffusion test; format: functional; details: read-out: DIZ; outline: as §3
Acinetobacter baumannii [24] = experiment: Antimicrobial activity against clinical isolate of Acinetobacter baumannii assessed as diameter of inhibition zone at 380 ug by Kirby-Bauer disk diffusion test; format: functional; details: read-out: DIZ; outline: as §3
Escherichia coli [25] = experiment: Antimicrobial activity against Escherichia coli ATCC 25922 assessed as diameter of inhibition zone at 380 ug by Kirby-Bauer disk diffusion test; format: functional; details: read-out: DIZ; outline: as §3
Proteus mirabilis [26] = experiment: Antimicrobial activity against Proteus mirabilis ATCC 14153 assessed as diameter of inhibition zone at 380 ug by Kirby-Bauer disk diffusion test; format: functional; details: read-out: DIZ; outline: as §3

permeability [1] [%]	MIC (Klebsiella pneumoniae [2]) [µg/mL]	MIC (Escherichia coli [3]) [µg/mL]	MIC (Klebsiella pneumoniae [4]) [µg/mL]	permeability [5] [%]	MIC (Proteus mirabilis [6]) [µg/mL]	MIC (Staphylococcus aureus [7]) [µg/mL]	MIC (Pseudomonas aeruginosa [8]) [µg/mL]	Activity [9] [%]	MIC (Candida albicans [11]) [µg/mL]	MIC (Candida albicans [12]) [µg/mL]	MIC (Acinetobacter baumannii [13]) [µg/mL]	MIC (Pseudomonas aeruginosa [14]) [µg/mL]	MIC (Acinetobacter baumannii [15]) [µg/mL]	Activity [16] [%]	MIC (Proteus mirabilis [17]) [µg/mL]	MIC (Staphylococcus aureus [18]) [µg/mL]	MIC (Escherichia coli [19]) [µg/mL]	SMILES	Activity (Candida albicans [10])	growth inhibition (GI) (Staphylococcus aureus [20])	further results
62.7	512 (≈ 2040 µM)	8 (≈ 31.8 µM)	256 (≈ 1020 µM)	100	8 (≈ 31.8 µM)	2 (≈ 7.96 µM)	> 1020	92.1	> 1020	> 1020	> 1020	> 1020	> 1020	91.8	16 (≈ 63.7 µM)	2 (≈ 7.96 µM)	8 (≈ 31.8 µM)	COCc1ccc([C@@H]2[C@@H](O)[C@H](O)[C@@H](C)N2C)cc1	inactive	Active	–
60.7	1020 (≈ 4320 µM)	64 (≈ 270 µM)	> 1020	100	64 (≈ 270 µM)	≤ 0.5	1020 (≈ 4320 µM)	93.3	> 1020	> 1020	256 (≈ 1080 µM)	> 1020	> 1020	95.2	128 (≈ 539 µM)	≤ 0.5	128 (≈ 539 µM)	COc1ccc([C@@H]2[C@@H](O)[C@H](O)[C@@H](C)N2C)cc1	inactive	–	zone of inhibition at 380 µg/disc (Staphylococcus aureus [20]): 32 mm
72.9	> 1020	16 (≈ 53.5 µM)	512 (≈ 1710 µM)	100	128 (≈ 428 µM)	4 (≈ 13.4 µM)	1020 (≈ 3420 µM)	92.2	> 1020	> 1020	256 (≈ 855 µM)	> 1020	512 (≈ 1710 µM)	–	1020 (≈ 3420 µM)	4 (≈ 13.4 µM)	64 (≈ 214 µM)	COc1cc([C@@H]2[C@@H](O)[C@H](O)[C@@H](C)N2C)c(F)c(C)c1OC	inactive	Active	Activity [21]: 78.2%
49.8	> 1020	16 (≈ 77.2 µM)	1020 (≈ 4940 µM)	100	2 (≈ 9.65 µM)	1020 (≈ 4940 µM)	1020 (≈ 4940 µM)	91.2	> 1020	> 1020	16 (≈ 77.2 µM)	512 (≈ 2470 µM)	128 (≈ 618 µM)	100	4 (≈ 19.3 µM)	1020 (≈ 4940 µM)	16 (≈ 77.2 µM)	C[C@@H]1[C@@H](O)[C@H](O)[C@@H](c2ccccc2)N1C	inactive	–	zone of inhibition at 380 µg/disc (Pseudomonas aeruginosa [22]): 18 mm; zone of inhibition at 380 µg/disc (Klebsiella pneumoniae [23]): 22 mm; zone of inhibition at 380 µg/disc (Acinetobacter baumannii [24]): 32 mm; zone of inhibition at 380 µg/disc (Escherichia coli [25]): 40 mm; zone of inhibition at 380 µg/disc (Proteus mirabilis [26]): 34 mm

The remaining lines, values behind:

SMILES	permeability [1] [%]	MIC (Klebsiella pneumoniae [2]) [µg/mL]	MIC (Escherichia coli [3]) [µg/mL]	MIC (Klebsiella pneumoniae [4]) [µg/mL]	permeability [5] [%]	MIC (Proteus mirabilis [6]) [µg/mL]	MIC (Staphylococcus aureus [7]) [µg/mL]	MIC (Pseudomonas aeruginosa [8]) [µg/mL]	Activity [9] [%]	MIC (Candida albicans [11]) [µg/mL]	MIC (Candida albicans [12]) [µg/mL]	MIC (Acinetobacter baumannii [13]) [µg/mL]	MIC (Pseudomonas aeruginosa [14]) [µg/mL]	MIC (Acinetobacter baumannii [15]) [µg/mL]	Activity [16] [%]	MIC (Proteus mirabilis [17]) [µg/mL]	MIC (Staphylococcus aureus [18]) [µg/mL]	MIC (Escherichia coli [19]) [µg/mL]	Activity (Candida albicans [10])	growth inhibition (GI) (Staphylococcus aureus [20])	further results
Cc1ccc([C@@H]2[C@@H](O)[C@H](O)[C@@H](C)N2C)cc1	56.3	512 (≈ 2310 µM)	512 (≈ 2310 µM)	1020 (≈ 4630 µM)	100	512 (≈ 2310 µM)	> 1020	1020 (≈ 4630 µM)	90.1	> 1020	> 1020	64 (≈ 289 µM)	1020 (≈ 4630 µM)	256 (≈ 1160 µM)	100	1020 (≈ 4630 µM)	1020 (≈ 4630 µM)	128 (≈ 578 µM)	inactive	–	–
COc1ccc([C@@H]2[C@@H](O)[C@H](O)[C@@H](C)N2C)cc1OC	67.2	> 1020	256 (≈ 958 µM)	> 1020	100	> 1020	32 (≈ 120 µM)	> 1020	93.2	> 1020	> 1020	> 1020	> 1020	> 1020	87.8	> 1020	32 (≈ 120 µM)	64 (≈ 239 µM)	inactive	Active	–
COc1ccc([C@@H]2[C@@H](O)[C@H](O)[C@@H](C)N2C)c(F)c1	59.1	1020 (≈ 4010 µM)	16 (≈ 62.7 µM)	> 1020	100	> 1020	≤ 0.5	> 1020	90.2	> 1020	> 1020	512 (≈ 2010 µM)	> 1020	512 (≈ 2010 µM)	96.7	> 1020	≤ 0.5	4 (≈ 15.7 µM)	inactive	–	zone of inhibition at 380 µg/disc (Staphylococcus aureus [20]): 30 mm
